Seven molecules from PMC3729215 (Bioorganic & medicinal chemistry, 2011) can be followed below.

Assay [1] addresses T1, rTRPV1 (Rattus norvegicus, UniProt O35433). Format: cell-based. Conditions: rTRPV1/CHO. The procedure, abridged: (§1)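 Both binding and function were measured on rat TRPV1 heterologously expressed in CHO cells. Affinity came from competition with [3H]RTX. Antagonism came from a functional 45Ca2+ uptake assay. Values are mean ± SEM from 3 or more experiments.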
The target of assay [2] is T1, rTRPV1. Nature of the assay: [3H]RTX binding competition assay, rat TRPV1 expressed in CHO cells. In outline: as §1

T1 sequence (O35433 whole entry): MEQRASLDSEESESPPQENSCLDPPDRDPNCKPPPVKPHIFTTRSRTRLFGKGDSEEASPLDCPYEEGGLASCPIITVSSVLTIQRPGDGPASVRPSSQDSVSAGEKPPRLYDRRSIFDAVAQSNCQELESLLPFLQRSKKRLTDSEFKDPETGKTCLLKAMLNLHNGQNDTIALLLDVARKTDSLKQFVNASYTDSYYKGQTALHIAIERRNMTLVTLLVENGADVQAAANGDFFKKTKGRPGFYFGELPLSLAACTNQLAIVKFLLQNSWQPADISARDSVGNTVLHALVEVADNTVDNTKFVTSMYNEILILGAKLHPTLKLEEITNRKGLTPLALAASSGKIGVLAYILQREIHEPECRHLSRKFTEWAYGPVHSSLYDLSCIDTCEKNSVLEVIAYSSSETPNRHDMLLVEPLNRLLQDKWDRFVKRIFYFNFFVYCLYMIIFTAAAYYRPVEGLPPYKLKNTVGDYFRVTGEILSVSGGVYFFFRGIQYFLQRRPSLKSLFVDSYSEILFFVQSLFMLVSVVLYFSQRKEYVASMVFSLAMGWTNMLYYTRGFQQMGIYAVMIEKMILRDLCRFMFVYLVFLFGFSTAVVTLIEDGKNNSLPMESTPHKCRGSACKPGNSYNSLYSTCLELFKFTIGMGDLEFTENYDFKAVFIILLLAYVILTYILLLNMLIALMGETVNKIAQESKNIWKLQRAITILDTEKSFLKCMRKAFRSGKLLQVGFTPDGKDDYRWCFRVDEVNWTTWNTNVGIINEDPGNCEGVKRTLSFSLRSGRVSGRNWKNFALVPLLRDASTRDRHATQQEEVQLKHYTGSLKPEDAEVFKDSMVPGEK

On to `CC(C(=O)NCc1ccc(C(C)(C)C)cc1)c1ccc(NS(C)(=O)=O)c(Cl)c1` (stereo not shown) [compound 55, N-(4-tert-Butylbenzyl)-2-[3-chloro-4-(methylsulfonylamino)phenyl]propionamide], for which the “fold reduction in potency as antagonist compared to 54” value (shortened to “fold reduction in potency”) in assay [1] was 4 fold.

`CC(C(=O)NCc1ccc(C(C)(C)C)cc1)c1ccc(NS(C)(=O)=O)c(Br)c1` (stereo not shown) [compound 56, N-(4-tert-Butylbenzyl)-2-[3-bromo-4-(methylsulfonylamino)phenyl]propionamide]: the “fold reduction in potency” value in assay [1] was found to be 4 fold.

For `C[C@H](C(=O)NCc1ccc(C(C)(C)C)cc1)c1ccc(NS(C)(=O)=O)c(F)c1` [54S, N-(4-tert-Butylbenzyl)-(2S)-2-[3-fluoro-4-(methylsulfonylamino)phenyl]propionamide], in assay [2] (binding and antagonism together), the “fold enhancement in receptor activity compared to 54” value is on record as around 2 fold.

For the molecule `CC(C(=O)NCc1ccc(C(C)(C)C)cc1)c1cc(F)c(NS(C)(=O)=O)c(F)c1` (stereo not shown) [compound 58, N-(4-tert-Butylbenzyl)-2-[3,5-difluoro-4-(methylsulfonylamino)phenyl]propionamide], in assay [2] (rTRPV1/CHO), the “fold enhancement in binding affinity compared to 54” value stood at 2 fold.

In the case of `CC(C(=O)NCc1ccc(C(C)(C)C)cc1)c1ccc(NS(C)(=O)=O)c(I)c1` (stereo not shown) [compound 57, N-(4-tert-Butylbenzyl)-2-[3-iodo-4-(methylsulfonylamino)phenyl]propionamide], the “fold reduction in potency” value in assay [1] is given as 4 fold.

In the case of `COc1cc(C(C)C(=O)NCc2ccc(C(C)(C)C)cc2)ccc1NS(C)(=O)=O` (stereo not shown) [compound 71, N-(4-tert-Butylbenzyl)-2-[3-methoxy-4-(methylsulfonylamino)phenyl]propionamide], the “fold reduced activity in binding affinity and antagonism” value in assay [2] (rTRPV1/CHO, binding and antagonism together, compared with 54) is recorded as 10 to 30 fold.

As for `C[C@@H](C(=O)NCc1ccc(C(C)(C)C)cc1)c1ccc(NS(C)(=O)=O)c(F)c1` [54R, N-(4-tert-Butylbenzyl)-(2R)-2-[3-fluoro-4-(methylsulfonylamino)phenyl]propionamide], the “fold weaker activity compared with 54S” value in assay [2] (rTRPV1, binding and antagonism together) is 30- to 40 fold.
